Laboratory results taken from ChEMBL document CHEMBL4706499, “PTG-0861: A novel HDAC6-selective inhibitor as a therapeutic strategy in acute myeloid leukaemia” (Eur J Med Chem, 2020).

How the values were obtained:
MV4-11 [1] = assay: Induction of apoptosis in human MV4-11 cells assessed as early apoptotic cells at 0.25 microM measured after 18 hrs by Annexin V/Propidium iodide stain based Flow cytometry assay (reference value: 1.7%); type: functional
[2] = AUC (infinity) in CD1 mouse at 20 mg/kg, ip measured after 24 hrs by LC/MS/MS method; type: ADME, organism-based; parameters: route intraperitoneal, dose 20 mg/kg, time 24 hrs; conditions: in vivo
[3] = Apparent permeability across apical to basolateral side in human Caco2 cells measured after 2 hrs by LC-MS/MS method; type: ADME, cell-based; conditions: Caco-2
How it was run: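 Bidirectional Caco-2 permeability was measured as Papp in the apical-to-basolateral and basolateral-to-apical directions. The efflux ratio was calculated from the two directional Papp values.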

Histone deacetylase 3 = Histone deacetylase 3 (Homo sapiens, UniProt O15379); assay: Inhibition of recombinant full length human HDAC3 expressed in SF9 baculovirus using FAM- labelled acetylated peptide as substrate measured by Electrophoretic mobility shift assay
Histone deacetylase 9 = Histone deacetylase 9 (Homo sapiens, UniProt Q9UKV0); assay: Inhibition of recombinant full length human HDAC9 expressed in SF9 baculovirus using FAM- labelled acetylated peptide as substrate measured by Electrophoretic mobility shift assay
MV4-11 [4] = assay: Induction of apoptosis in human MV4-11 cells assessed as viable cells at 0.5 microM measured after 18 hrs by Annexin V/Propidium iodide stain based Flow cytometry assay (reference value: 53.27%); type: functional; conditions: read-out: Activity
HUVEC = assay: Cytotoxicity against human HUVEC cells measured after 72 hrs by spectrophotometer method; type: cell-based
[5] = Cmax in CD1 mouse at 20 mg/kg, ip measured after 24 hrs by LC/MS/MS method; type: ADME, organism-based; parameters: route intraperitoneal, dose 20 mg/kg, time 24 hrs; conditions: in vivo
MV4-11 [6] = assay: Induction of apoptosis in human MV4-11 cells assessed as late apoptotic cells at 0.5 microM measured after 18 hrs by Annexin V/Propidium iodide stain based Flow cytometry assay (reference value: 4.91%); type: functional
Fibroblast [7] = assay: Cytotoxicity against human fibroblasts measured after 72 hrs by spectrophotometer method; type: cell-based
Fibroblast [8] = assay: Cytotoxicity against pooled human fibroblasts measured after 72 hrs by spectrophotometer method; type: cell-based
MV4-11 [9] = assay: Induction of apoptosis in human MV4-11 cells assessed as viable cells at 0.25 microM measured after 18 hrs by Annexin V/Propidium iodide stain based Flow cytometry assay (reference value: 53.27%); type: functional; conditions: read-out: Activity
MV4-11 [10] = assay: Induction of apoptosis in human MV4-11 cells assessed as viable cells at 1 microM measured after 18 hrs by Annexin V/Propidium iodide stain based Flow cytometry assay (reference value: 53.27%); type: functional; conditions: read-out: Activity
[11] = Glutathione reactivity at pH 7.4 assessed as compound remaining measured after 120 mins by LC-MS/MS method; type: physicochemical; conditions: glutathione solution, read-out: Stabilty
Histone deacetylase 11 = molecular target: T1, Histone deacetylase 11 (Homo sapiens, UniProt Q96DB2); assay: Inhibition of recombinant full length human HDAC11 expressed in SF9 baculovirus using FAM- labelled acetylated peptide as substrate measured by Electrophoretic mobility shift assay
T1 sequence (Q96DB2 whole entry): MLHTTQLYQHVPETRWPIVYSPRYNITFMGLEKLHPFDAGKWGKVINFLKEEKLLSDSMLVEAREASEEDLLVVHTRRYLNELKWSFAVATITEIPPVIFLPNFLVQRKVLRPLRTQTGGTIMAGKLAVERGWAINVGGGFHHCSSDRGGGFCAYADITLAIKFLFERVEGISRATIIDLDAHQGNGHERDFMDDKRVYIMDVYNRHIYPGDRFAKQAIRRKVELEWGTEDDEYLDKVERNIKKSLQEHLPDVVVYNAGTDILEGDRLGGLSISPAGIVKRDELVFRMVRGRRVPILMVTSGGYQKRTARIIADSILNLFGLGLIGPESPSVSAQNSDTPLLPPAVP

[12] = Half life in mouse hepatocytes measured after 120 mins by LC/MS/MS method; type: ADME, cell-based, Hepatocyte
Histone deacetylase 1 = Histone deacetylase 1 (Homo sapiens, UniProt Q13547); assay: Inhibition of recombinant full length human HDAC1 expressed in SF9 baculovirus using FAM- labelled acetylated peptide as substrate measured by Electrophoretic mobility shift assay
[13] = Toxicity in CD-1 mouse assessed as changes in body weight at 20 mg/kg, po measured after 5 days; type: organism-based; conditions: in vivo, 120 h, time 5 day
MV4-11 [14] = assay: Induction of apoptosis in human MV4-11 cells assessed as early apoptotic cells at 4 microM measured after 18 hrs by Annexin V/Propidium iodide stain based Flow cytometry assay (reference value: 1.7%); type: functional
MV4-11 [15] = assay: Induction of apoptosis in human MV4-11 cells assessed as viable cells at 4 microM measured after 18 hrs by Annexin V/Propidium iodide stain based Flow cytometry assay (reference value: 53.27%); type: functional; conditions: read-out: Activity
[16] = Glutathione reactivity at pH 7.4 assessed as compound remaining measured after 60 mins by LC-MS/MS method; type: physicochemical; conditions: glutathione solution, read-out: Stabilty
[17] = Selectivity ratio of IC50 for full length recombinant human HDAC3 to IC50 for full length recombinant human HDAC6
MV4-11 [18] = assay: Induction of apoptosis in human MV4-11 cells assessed as late apoptotic cells at 4 microM measured after 18 hrs by Annexin V/Propidium iodide stain based Flow cytometry assay (reference value: 4.91%); type: functional
Histone deacetylase 4 = Histone deacetylase 4 (Homo sapiens, UniProt P56524); assay: Inhibition of recombinant full length human HDAC4 expressed in SF9 baculovirus using FAM- labelled acetylated peptide as substrate measured by Electrophoretic mobility shift assay
Histone deacetylase 2 = Histone deacetylase 2 (Homo sapiens, UniProt Q92769); assay: Inhibition of recombinant full length human HDAC2 expressed in SF9 baculovirus using FAM- labelled acetylated peptide as substrate measured by Electrophoretic mobility shift assay
Chain of Histone deacetylase 2 (Q92769 whole entry): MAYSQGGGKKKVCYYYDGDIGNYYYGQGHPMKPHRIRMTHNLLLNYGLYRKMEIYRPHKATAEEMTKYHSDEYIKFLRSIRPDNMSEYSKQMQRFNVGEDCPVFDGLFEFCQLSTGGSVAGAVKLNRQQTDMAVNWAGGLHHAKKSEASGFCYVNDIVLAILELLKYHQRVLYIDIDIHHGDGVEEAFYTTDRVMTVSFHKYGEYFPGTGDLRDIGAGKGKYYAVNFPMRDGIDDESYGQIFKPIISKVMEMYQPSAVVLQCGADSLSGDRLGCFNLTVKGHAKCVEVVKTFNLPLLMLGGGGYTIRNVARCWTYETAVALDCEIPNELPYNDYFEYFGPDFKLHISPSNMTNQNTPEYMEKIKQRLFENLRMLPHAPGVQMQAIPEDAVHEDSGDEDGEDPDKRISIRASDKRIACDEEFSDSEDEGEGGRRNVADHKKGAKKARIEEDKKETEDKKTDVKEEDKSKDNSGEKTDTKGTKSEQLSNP

Chain of Histone deacetylase 1 (Q13547 whole entry): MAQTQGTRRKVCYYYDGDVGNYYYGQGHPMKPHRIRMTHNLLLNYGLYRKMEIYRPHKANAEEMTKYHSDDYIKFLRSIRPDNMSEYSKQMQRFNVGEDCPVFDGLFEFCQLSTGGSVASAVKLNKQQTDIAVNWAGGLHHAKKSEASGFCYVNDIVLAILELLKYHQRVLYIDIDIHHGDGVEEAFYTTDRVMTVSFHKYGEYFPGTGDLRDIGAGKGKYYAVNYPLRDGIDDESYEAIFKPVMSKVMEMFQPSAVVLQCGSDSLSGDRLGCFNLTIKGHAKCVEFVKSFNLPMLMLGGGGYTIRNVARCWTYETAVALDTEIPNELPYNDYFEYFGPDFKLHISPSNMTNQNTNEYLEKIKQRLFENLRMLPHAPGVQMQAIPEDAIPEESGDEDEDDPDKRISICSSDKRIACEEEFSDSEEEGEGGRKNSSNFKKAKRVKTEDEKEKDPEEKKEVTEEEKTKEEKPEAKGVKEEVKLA
Chain of Histone deacetylase 9 (Q9UKV0 whole entry): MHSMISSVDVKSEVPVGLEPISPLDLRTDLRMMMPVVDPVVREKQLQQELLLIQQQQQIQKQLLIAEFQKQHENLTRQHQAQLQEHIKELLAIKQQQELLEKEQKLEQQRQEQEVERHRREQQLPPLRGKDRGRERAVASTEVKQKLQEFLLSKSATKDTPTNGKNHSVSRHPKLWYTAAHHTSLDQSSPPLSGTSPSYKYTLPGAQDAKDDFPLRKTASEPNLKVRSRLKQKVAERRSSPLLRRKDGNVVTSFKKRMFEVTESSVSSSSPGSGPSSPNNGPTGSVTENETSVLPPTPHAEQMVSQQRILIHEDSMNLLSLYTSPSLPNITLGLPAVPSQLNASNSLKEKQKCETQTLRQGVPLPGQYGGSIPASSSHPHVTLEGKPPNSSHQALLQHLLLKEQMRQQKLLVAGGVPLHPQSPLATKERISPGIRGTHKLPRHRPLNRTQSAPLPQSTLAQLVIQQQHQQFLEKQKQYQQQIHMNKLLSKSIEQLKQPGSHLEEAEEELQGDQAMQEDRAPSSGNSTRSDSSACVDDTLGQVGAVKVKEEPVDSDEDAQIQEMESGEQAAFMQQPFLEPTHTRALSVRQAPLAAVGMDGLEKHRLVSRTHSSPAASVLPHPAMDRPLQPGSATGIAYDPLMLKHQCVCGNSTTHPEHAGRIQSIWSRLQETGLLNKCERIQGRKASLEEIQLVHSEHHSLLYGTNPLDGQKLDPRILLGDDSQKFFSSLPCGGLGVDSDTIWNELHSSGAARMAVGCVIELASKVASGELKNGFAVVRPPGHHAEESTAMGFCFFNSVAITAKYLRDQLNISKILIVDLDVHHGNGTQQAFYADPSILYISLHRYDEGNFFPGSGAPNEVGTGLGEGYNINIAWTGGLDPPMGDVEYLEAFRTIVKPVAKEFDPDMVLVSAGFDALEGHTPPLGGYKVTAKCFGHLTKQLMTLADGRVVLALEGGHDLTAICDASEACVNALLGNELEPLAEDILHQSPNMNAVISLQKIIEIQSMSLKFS
Chain of Histone deacetylase 4 (P56524 whole entry): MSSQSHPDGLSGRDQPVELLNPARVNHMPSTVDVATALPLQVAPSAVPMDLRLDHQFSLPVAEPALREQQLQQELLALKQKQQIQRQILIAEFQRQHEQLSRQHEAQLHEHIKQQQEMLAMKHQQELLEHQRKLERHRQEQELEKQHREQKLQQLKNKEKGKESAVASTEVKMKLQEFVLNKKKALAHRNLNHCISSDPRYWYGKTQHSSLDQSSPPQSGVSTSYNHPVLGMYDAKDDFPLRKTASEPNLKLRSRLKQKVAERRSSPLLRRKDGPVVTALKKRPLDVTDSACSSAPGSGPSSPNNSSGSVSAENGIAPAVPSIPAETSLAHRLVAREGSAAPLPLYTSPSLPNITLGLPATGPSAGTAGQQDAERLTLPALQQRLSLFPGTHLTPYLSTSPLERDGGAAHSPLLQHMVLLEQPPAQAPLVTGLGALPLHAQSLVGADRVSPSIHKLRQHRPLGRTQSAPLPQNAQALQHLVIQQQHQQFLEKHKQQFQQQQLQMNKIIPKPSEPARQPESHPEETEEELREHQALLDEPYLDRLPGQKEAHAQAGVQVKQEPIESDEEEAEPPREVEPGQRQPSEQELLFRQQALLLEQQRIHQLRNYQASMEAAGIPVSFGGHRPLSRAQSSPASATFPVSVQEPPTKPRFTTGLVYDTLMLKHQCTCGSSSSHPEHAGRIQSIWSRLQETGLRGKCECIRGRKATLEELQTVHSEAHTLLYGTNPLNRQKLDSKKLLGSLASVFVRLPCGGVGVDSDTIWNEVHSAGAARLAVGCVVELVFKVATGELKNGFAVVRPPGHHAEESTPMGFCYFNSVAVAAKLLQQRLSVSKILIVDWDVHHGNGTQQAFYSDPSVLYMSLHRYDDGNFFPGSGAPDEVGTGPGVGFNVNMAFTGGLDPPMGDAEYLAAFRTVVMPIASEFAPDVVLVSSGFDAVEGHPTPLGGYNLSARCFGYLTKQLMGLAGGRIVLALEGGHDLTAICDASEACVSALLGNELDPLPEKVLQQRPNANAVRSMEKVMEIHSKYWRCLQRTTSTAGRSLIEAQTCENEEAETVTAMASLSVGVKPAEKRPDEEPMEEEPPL
Chain of Histone deacetylase 3 (O15379 whole entry): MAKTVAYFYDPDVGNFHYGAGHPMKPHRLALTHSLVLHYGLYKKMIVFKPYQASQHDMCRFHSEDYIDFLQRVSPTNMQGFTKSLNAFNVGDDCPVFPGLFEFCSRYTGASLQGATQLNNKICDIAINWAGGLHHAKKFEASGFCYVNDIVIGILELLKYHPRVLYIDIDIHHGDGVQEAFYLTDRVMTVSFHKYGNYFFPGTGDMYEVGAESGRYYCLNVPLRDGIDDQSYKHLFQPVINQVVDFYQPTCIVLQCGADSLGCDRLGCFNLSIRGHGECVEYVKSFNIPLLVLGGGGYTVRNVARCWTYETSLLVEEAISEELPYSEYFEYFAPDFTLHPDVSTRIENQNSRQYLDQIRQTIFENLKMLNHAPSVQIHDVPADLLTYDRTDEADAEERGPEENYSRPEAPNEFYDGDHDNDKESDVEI

O=C(NO)c1ccc(CNC(=O)c2c(F)c(F)c(F)c(F)c2F)cc1
Activity (MV4-11 [1]): 1.69% | AUC(0-inf) [2]: 219 ng·h/mL | Papp A→B at 2 h [3]: 1.33 ×10⁻⁶ cm/s | IC50 (Histone deacetylase 3): 0.215 µM | IC50 (Histone deacetylase 9): > 1 µM | viability at 0.5 µM (MV4-11 [4]): 47.3% | IC50 (HUVEC): 10.3 µM | Cmax [5]: 526 ng/mL | Activity (MV4-11 [6]): 7.46% | IC50 (Fibroblast [7]): 11.5 µM | IC50 (Fibroblast [8]): 14.6 µM | viability at 0.25 µM (MV4-11 [9]): 52.3% | viability at 1 µM (MV4-11 [10]): 35.6% | remaining at 2 h [11]: 97.1% | IC50 (Histone deacetylase 11): > 1 µM | half-life [12]: 50.9 min | IC50 (Histone deacetylase 1): > 1 µM | Activity [13]: Non-Toxic | Activity (MV4-11 [14]): 18% | viability at 4 µM (MV4-11 [15]): 17.9% | remaining at 1 h [16]: 98% | Ratio IC50 [17]: 36.3 | Activity (MV4-11 [18]): 41% | IC50 (Histone deacetylase 4): > 1 µM | IC50 (Histone deacetylase 2): > 1 µM
